# Source: ChEMBL document CHEMBL3352327, “Catechol-rhodanine derivatives: Specific and promiscuous inhibitors of Escherichia coli deoxyxylulose phosphate reductoisomerase (DXR)” (Bioorg Med Chem, 2014)
# Calls of active or inactive are those of the source. No cut-off for these calls is given here.
# What was measured:
# [1] = target: T1, 1-deoxy-D-xylulose 5-phosphate reductoisomerase (Escherichia coli K-12) (UniProt P45568); test: Inhibition of His-tagged Escherichia coli DXR at 6 uM pre-incubated for 2 mins before reaction initiation in presence of 160 uM NADPH
# T1 sequence (whole entry): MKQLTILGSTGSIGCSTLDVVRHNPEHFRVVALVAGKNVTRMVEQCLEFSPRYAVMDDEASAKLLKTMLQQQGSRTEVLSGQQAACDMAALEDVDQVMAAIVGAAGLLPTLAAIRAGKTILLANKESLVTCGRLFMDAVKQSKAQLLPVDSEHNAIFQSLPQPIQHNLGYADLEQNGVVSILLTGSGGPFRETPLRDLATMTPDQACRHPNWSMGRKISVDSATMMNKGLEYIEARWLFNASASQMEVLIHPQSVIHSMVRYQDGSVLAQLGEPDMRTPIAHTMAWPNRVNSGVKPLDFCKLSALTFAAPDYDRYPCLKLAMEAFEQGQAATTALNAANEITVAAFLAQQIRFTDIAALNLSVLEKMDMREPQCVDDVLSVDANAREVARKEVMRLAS
# Procedure, shortened: (§1)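 H-DXR in 50 mM Tris/HCl pH 7.5, 3 mM MgCl2, 2 mM DTT, 37 °C. Enzyme preincubated 2 min with inhibitor at 6 µM, with or without NADPH (160 µM). Reaction started by DXP (480 µM final) to measure residual activity.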
# [2] = target: T1, 1-deoxy-D-xylulose 5-phosphate reductoisomerase (Escherichia coli K-12); test: Inhibition of His-tagged Escherichia coli DXR at 6 uM pre-incubated for 2 mins before reaction initiation in absence of 160 uM NADPH; procedure, shortened: as §1
# [3] = target: T2, 1-deoxy-D-xylulose 5-phosphate reductoisomerase (Escherichia coli K-12, UniProt P45568); test: Inhibition of His-tagged Escherichia coli DXR pre-incubated for 2 mins before reaction initiation in presence of 160 uM NADPH in presence of 0.01% Triton X100
# T2 sequence (P45568 whole entry): T1 sequence (whole entry)
# Procedure, shortened: (§2)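 His-tagged E. coli DXR at 37 °C in 50 mM Tris/HCl pH 7.5 with 3 mM MgCl2 and 2 mM DTT. Enzyme preincubated 2 min with inhibitor and 480 µM DXP, then started with NADPH (160 µM final). Run with or without 0.01% Triton X100. Final DMSO 0.4% (v/v). IC50 taken from % residual activity vs log[inhibitor]; otherwise % inhibition at 20 µM.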
# [4] = target: T1, 1-deoxy-D-xylulose 5-phosphate reductoisomerase (Escherichia coli K-12); conditions: 1 to 8 uM
# Malate dehydrogenase [5] = target: T3, Malate dehydrogenase (Thermus thermophilus, UniProt P10584); test: Inhibition of Thermus flavus MDH pre-incubated for 4 mins before reaction initiation in presence of OAA and NAPH in absence of 0.01% Triton X100 by UV-Vis spectrophotometry
# T3 sequence (P10584 whole entry): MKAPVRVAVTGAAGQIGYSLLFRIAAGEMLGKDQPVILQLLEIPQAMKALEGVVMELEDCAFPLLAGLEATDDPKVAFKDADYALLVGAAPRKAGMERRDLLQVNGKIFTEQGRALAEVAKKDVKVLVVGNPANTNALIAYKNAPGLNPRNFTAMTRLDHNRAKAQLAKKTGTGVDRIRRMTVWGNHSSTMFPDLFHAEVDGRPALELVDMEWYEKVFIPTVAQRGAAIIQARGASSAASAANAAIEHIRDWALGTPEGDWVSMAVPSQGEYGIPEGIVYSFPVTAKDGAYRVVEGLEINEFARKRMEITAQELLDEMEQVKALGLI
# Procedure, shortened: (§3)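 MDH in 50 mM Tris/HCl pH 7.5 at 37 °C. Preincubated 4 min with inhibitor, with or without 0.01% (w/v) Triton X100. Reaction started by successive addition of oxaloacetate (250 µM final) and NADH (160 µM final). Initial rates followed as A340 decrease. At least duplicate; 0.4% DMSO final.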
# Escherichia coli [6] = test: Antimicrobial activity against Escherichia coli XL1 Blue at 800 nmol/4 uL by paper disc diffusion method; assay type: functional
# Procedure, shortened: (§4)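 Paper disc diffusion on E. coli XL1 Blue. Discs impregnated with compound dissolved in DMSO (4 µL): 400 nmol in the initial screen, then 200 to 800 nmol. Read-out is the diameter of the growth inhibition zone (mm).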
# [7] = target: T2, 1-deoxy-D-xylulose 5-phosphate reductoisomerase; test: Inhibition of His-tagged Escherichia coli DXR pre-incubated for 2 mins before reaction initiation in presence of 160 uM NADPH in absence of 0.01% Triton X100
# [8] = Lipophilicity, log P of the compound; assay type: physicochemical; conditions: octanol/water
# [9] = target: T4, Malate dehydrogenase (Thermus thermophilus) (UniProt P10584); test: Inhibition of Thermus flavus MDH at 50 uM pre-incubated for 4 mins before reaction initiation in presence of OAA and NAPH in presence of 0.01% Triton X100 by UV-Vis spectrophotometry; procedure, shortened: as §3
# T4 sequence (whole entry): T3 sequence (P10584 whole entry)
# Escherichia coli [10] = test: Antimicrobial activity against Escherichia coli XL1 Blue at 400 nmol/4 uL by paper disc diffusion method; assay type: functional; procedure, shortened: as §4
# [11] = target: T1, 1-deoxy-D-xylulose 5-phosphate reductoisomerase (Escherichia coli K-12); test: Inhibition of His-tagged Escherichia coli DXR at 20 uM pre-incubated for 2 mins before reaction initiation in presence of 160 uM NADPH in absence of 0.01% Triton X100; procedure, shortened: as §2
# [12] = target: T4, Malate dehydrogenase (Thermus thermophilus); test: Inhibition of Thermus flavus MDH at 50 uM pre-incubated for 4 mins before reaction initiation in presence of OAA and NAPH in absence of 0.01% Triton X100 by UV-Vis spectrophotometry; procedure, shortened: as §3
# [13] = target: T4, Malate dehydrogenase (Thermus thermophilus); test: Inhibition of Thermus flavus MDH at 10 uM pre-incubated for 4 mins before reaction initiation in presence of OAA and NAPH in presence of 0.01% Triton X100 by UV-Vis spectrophotometry; procedure, shortened: as §3
# [14] = target: T1, 1-deoxy-D-xylulose 5-phosphate reductoisomerase (Escherichia coli K-12); test: Inhibition of His-tagged Escherichia coli DXR at 20 uM pre-incubated for 2 mins before reaction initiation in presence of 160 uM NADPH in presence of 0.01% Triton X100; procedure, shortened: as §2
# [15] = target: T1, 1-deoxy-D-xylulose 5-phosphate reductoisomerase (Escherichia coli K-12); test: Inhibition of His-tagged Escherichia coli DXR at 10 uM pre-incubated for 2 mins before reaction initiation in presence of 160 uM NADPH
# [16] = target: T1, 1-deoxy-D-xylulose 5-phosphate reductoisomerase (Escherichia coli K-12); conditions: 10 uM
# [17] = target: T2, 1-deoxy-D-xylulose 5-phosphate reductoisomerase
# Malate dehydrogenase [18] = target: T3, Malate dehydrogenase; test: Inhibition of Thermus flavus MDH pre-incubated for 4 mins before reaction initiation in presence of OAA and NAPH in presence of 0.01% Triton X100 by UV-Vis spectrophotometry; procedure, shortened: as §3
inhibition [1] [%],inhibition [2] [%],IC50 (Malate dehydrogenase [5]) [nM],IC50 [7] [µM],inhibition [9] [%],inhibition [13] [%],inhibition [14] [%],SMILES,other results
29,70,3400,3.8,53,–,–,O=C(CN1C(=O)/C(=C/c2ccc(O)c(O)c2)SC1=S)NO,IC50 [3]: 6.1 µM; inhibition [4]: Active; inhibition zone (IZ) (Escherichia coli [6]): 20 mm; logP [8]: 1.8; inhibition zone (IZ) (Escherichia coli [10]): 14 mm
–,–,–,–,–,–,–,O=C(O)CN1C(=O)/C(=C/c2ccccc2)SC1=S,inhibition [11]: < 5%; inhibition [12]: < 5%
38,60,1000,3.6,–,< 5,< 5,Cc1ccc(Oc2ccc(NC(=O)CN3C(=O)/C(=C/c4cccc(O)c4O)SC3=S)cc2)cc1,–
30,38,400,4.1,< 5,–,10,Cc1ccc(Oc2ccc(NC(=O)CN3C(=O)/C(=C/c4ccc(O)c(O)c4)SC3=S)cc2)cc1,inhibition [15]: 53%; inhibition [16]: < 5%
41,64,500,3.2,< 5,–,< 5,O=C(CN1C(=O)/C(=C/c2ccc(O)c(O)c2)SC1=S)Nc1ccc(Oc2ccc(Cl)cc2)cc1,–
43,63,700,3.3,–,< 5,< 5,O=C(CN1C(=O)/C(=C/c2cccc(O)c2O)SC1=S)Nc1ccc(Oc2ccc(Cl)cc2)cc1,–
–,–,1300,58,–,< 5,–,O=C(CN1C(=O)/C(=C/c2ccc(O)cc2O)SC1=S)Nc1ccc(Oc2ccc(Cl)cc2)cc1,–
41,61,4700,3.1,–,–,–,O=C(O)CN1C(=O)/C(=C/c2ccc(O)c(O)c2)SC1=S,IC50 [3]: 4.4 µM; alphaKi [4]: 3 µM; Ki [17]: 7.7 µM; IC50 (Malate dehydrogenase [18]): 15 µM; logP [8]: 1
